Calls of active or inactive are those of the source.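 Rule for the calls, unless noted: active = NADPH fluorescence slope more negative than the mean of all samples by about 3 SD, 99.7% confidence; inactive = the rest.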
Legend:
[1] = inhibitors of TNFa-induced NFkB p65 translocation, primary screen, imaging, HUVEC, MLSMR starter and 10KST1 sets (AID 438;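 active = inhibition above 20% together with a positive visual image hit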;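 note: compound added about 3h40 before a 20 min TNFalpha stimulation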;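 for inhibition: signal is the nuclear over cytoplasmic p65 intensity ratio per well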); conditions: HUVEC TNFa-induced p65 nuclear translocation; cell count: measured here: nuclei count (cytotoxicity indicator), at 2.08 µM; inhibition: at 2 µM, stronger effect = higher value, 0% TNFa-plus-vehicle, 100% no-TNFa wells
[2] = inhibitors of E-selectin induction by TNFa, primary screen, imaging, HUVEC, immunofluorescence, MLSMR starter and 10KST1 sets (AID 487;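 active = visually confirmed hit in the image check and inhibition above 20%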;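 for inhibition: signal is fraction of cell area covered by stained E-selectin grains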;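 for nuclei count: 100% = median nuclei count of all wells on the same plate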); conditions: HUVEC TNFalpha-induced E-selectin immunofluorescence imaging, at 2 µM; inhibition: stronger effect = higher value; nuclei count: measured here: cell number, toxicity
[3] = DUSP6 inhibitors restoring Erk phosphorylation by chemical complementation, primary imaging in DUSP6-transfected HeLa (AID 609;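 active = compounds giving at least 50% inhibition in the cell-based MKP-3 phosphatase rescue imaging test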;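 for inhibition: phospho-Erk level distribution per well compared with pooled transfected vehicle control wells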); conditions: HeLa MKP-3 transfected, phospho-Erk imaging KS statistic, at 10 µM, cells stimulated with TPA for 15 min
[4] = target: Dual specificity protein phosphatase 6 (Homo sapiens) (UniProt Q16828); experiment: as above; conditions: HeLa MKP-3 transfected, phospho-Erk imaging KS statistic; at 10 µM; stronger effect = higher value; cells stimulated with TPA for 15 min
[5] = target: Voltage-gated potassium channel subunit beta-2 (Rattus norvegicus) (UniProt P62483); experiment: KvBeta enzyme negative modulators, primary screen, biochemical, NADPH fluorescence (AID 622;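 active = fluorescence slope higher than the sample average by over 3 SD, cut at about -0.22 in these data, passing the limit was not always enough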;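 note: slope of raw intensity against log time taken from 70 to 1610 s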); conditions: recombinant KvBeta, 4-cyanobenzaldehyde reduction, at 10 µM, stronger effect = higher value
[6] = target: Voltage-gated potassium channel subunit beta-2 (Rattus norvegicus) (UniProt P62483); experiment: KvBeta positive modulators, primary screen, biochemical, NADPH fluorescence (AID 623); conditions: Recombinant KvBeta, NADPH fluorescence decrease slope, 10 min; at 10 µM; stronger effect = lower value;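 note: fluorescence intensity change per second fitted from 20 to 320 s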
[7] = target: Muscarinic acetylcholine receptor M4 (Homo sapiens) (UniProt P08173); experiment: compounds altering M4/GIRK thallium flux, either direction, primary screen, M4 allosteric agonist project, cell-based, HEK293 M4/GIRK, BTC-AM (AID 625;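 active = fluorescence slope after compound addition differing from the mean of all tested samples at 99.7% confidence, mostly higher but some lower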;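 note: thallium influx through GIRK channels coupled to M4 in HEK293 cells with BTC-AM dye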); conditions: at 10 µM, actives lie on both sides
Procedure, shortened: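 Material: HEK293 cells with M4 receptor and GIRK channels; Times: cells overnight at 37 °C, BTC-AM loading 1 h, reads 2 min total; Technique: kinetic BTC-AM fluorescence sampled at 1 Hz, 10 s pre-addition baseline; Read-out basis: slope over 15–24 s of trace normalized to starting intensity; Controls: carbachol positive, DMSO negative.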

[8] = inhibitors of larval lipid processing in zebrafish, primary screen, whole organism, PED6 fluorescence, gall bladder and intestine (AID 686;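 active = a full or partial loss of lipid-probe fluorescence in the fish gall bladder, intestine or both, judged by eye; inactive = no fluorescence loss, or compound toxic to the fish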;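 note: larvae 5 to 7 days old with five fish per well; signal comes from phospholipase A2 cleavage of quenched PED6 carried via bile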); conditions: Zebrafish larvae PED6 lipid processing, fluorescence scoring; screened at 20 µM (by protocol)
Procedure, shortened: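 Incubation: overnight exposure of larvae to compound plus PED6 / Test system: live zebrafish larvae aged 5-7 days, whole organism / Amount: 5 larvae per well / Read-out basis: visual per-well fluorescence inhibition score / Signal: visual fluorescence microscopy scoring of gall bladder, gut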

[9] = inhibitors of Chlamydomonas gravitaxis, primary screen, whole organism, Chlamydomonas reinhardtii, WT vs cilia-less mutant, absorbance, 96-well (AID 463189;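 active = inhibition at or above 50% relative to wild type and mutant plate controls; inactive = inhibition below 50%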;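 note: 0% = wild type cc124 cells in DMSO and 100% = ciliumless bld1 mutant cells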); conditions: OD600 absorbance, 2 days, at 10 µM, stronger effect = higher value
[10] = measured here: cell density z-score
[11] = measured here: nuclear c-Myc green intensity z-score
[12] = measured here: nuclear pErk red intensity z-score, stronger effect = higher value

Sequence of Dual specificity protein phosphatase 6 (Homo sapiens) (Q16828 whole entry, looked up): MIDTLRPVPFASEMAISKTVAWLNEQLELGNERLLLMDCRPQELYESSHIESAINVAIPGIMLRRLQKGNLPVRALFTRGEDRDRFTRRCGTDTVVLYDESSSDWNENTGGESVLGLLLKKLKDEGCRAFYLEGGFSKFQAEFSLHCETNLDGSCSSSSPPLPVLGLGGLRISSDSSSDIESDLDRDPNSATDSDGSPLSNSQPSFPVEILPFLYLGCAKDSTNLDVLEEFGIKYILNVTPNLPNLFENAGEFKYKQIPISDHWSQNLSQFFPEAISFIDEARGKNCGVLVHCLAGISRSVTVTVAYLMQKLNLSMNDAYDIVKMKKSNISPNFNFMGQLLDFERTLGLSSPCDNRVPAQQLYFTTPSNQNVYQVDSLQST
Sequence of Muscarinic acetylcholine receptor M4 (Homo sapiens) (P08173 whole entry, looked up): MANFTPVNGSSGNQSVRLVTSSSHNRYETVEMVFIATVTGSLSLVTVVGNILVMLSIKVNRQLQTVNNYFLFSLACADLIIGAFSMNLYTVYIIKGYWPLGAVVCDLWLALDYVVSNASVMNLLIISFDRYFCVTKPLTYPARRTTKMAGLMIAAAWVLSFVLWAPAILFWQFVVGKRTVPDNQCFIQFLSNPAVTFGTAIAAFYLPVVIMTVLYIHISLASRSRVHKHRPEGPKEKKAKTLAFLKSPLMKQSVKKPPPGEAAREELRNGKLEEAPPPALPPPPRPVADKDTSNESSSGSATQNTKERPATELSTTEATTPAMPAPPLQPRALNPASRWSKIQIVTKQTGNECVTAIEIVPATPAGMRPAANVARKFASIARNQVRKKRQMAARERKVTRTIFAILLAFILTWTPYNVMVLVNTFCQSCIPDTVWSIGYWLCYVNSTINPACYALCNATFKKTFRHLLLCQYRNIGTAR
Sequence of Voltage-gated potassium channel subunit beta-2 (Rattus norvegicus) (P62483 whole entry, looked up): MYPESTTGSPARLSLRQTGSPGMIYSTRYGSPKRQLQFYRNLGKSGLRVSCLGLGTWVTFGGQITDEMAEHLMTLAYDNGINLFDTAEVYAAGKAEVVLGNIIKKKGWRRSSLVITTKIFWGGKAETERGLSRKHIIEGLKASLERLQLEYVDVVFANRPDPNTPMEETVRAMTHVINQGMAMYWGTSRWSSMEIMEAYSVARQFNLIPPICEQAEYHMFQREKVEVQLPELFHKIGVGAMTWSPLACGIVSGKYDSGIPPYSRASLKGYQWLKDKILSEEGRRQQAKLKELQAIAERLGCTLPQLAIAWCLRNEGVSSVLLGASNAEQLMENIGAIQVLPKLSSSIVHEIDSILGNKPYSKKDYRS

Row | SMILES | cell count [1] | inhibition [1] | inhibition [2] | nuclei count [2] | z-score [3, 10] | z-score [3, 11] | z-score [3, 12] | inhibition [4] | fluorescence slope [5] | NADPH fluorescence slope [6] | fluorescence slope [7] | outcome [8] | inhibition [9]
1 | COc1ccc(CC(=O)OCN2C(=O)c3ccccc3C2=O)cc1 | 518 | -10.2% (inactive) | -70.2% (inactive) | 138% | 0.489 | -1.2 | -0.603 | 11.9% (inactive) | -0.359 (inactive) | -1.7e-05 (inactive) | 0.00563 (inactive) | inactive | 20.5% (inactive)
2 | Cn1c(=O)n(CC(=O)Nc2ccccc2)c2ccccc21 | 382 | -4.5% (inactive) | -15.2% (inactive) | 152% | -0.194 | 0.676 | -0.438 | 22.3% (inactive) | -0.453 (inactive) | -0.000119 (inactive) | 0.0039 (inactive) | inactive | -5.61% (inactive)
3 | CCOC(=O)C1CCN(c2ncnc3c2cnn3-c2ccc(Cl)cc2)CC1 | 621 | -13.7% (inactive) | -82.8% (inactive) | 158% | 1.18 | -0.0217 | -0.611 | 27.4% (inactive) | -0.442 (inactive) | -1.8e-05 (inactive) | 0.00741 (inactive) | inactive | -0.354% (inactive)
4 | CN1CCN(c2c3c(c(C#N)c4nc5ccccc5n24)CCCC3)CC1 | 514 | 0.8% (inactive) | -60.7% (inactive) | 130% | 1.3 | -0.661 | -1.13 | 5.95% (inactive) | -0.35 (inactive) | -3.3e-05 (inactive) | 0.00748 (inactive) | inactive | -10.8% (inactive)
5 | O=C(NCc1ccco1)c1ccc(=O)[nH]n1 | 578 | 3.8% (inactive) | -71.8% (inactive) | 91.1% | 0.426 | -0.894 | -1.39 | 28.1% (inactive) | -0.539 (inactive) | -4.2e-05 (inactive) | 0.00665 (inactive) | inactive | 29.4% (inactive)
6 | CC1(C)Cc2c(C#N)c(N3CCN(C(=O)c4ccccc4)CC3)nc(-c3ccco3)c2CS1 | 640 | -9% (inactive) | -74.3% (inactive) | 156% | 0.833 | 0.824 | -0.638 | 19.1% (inactive) | -0.401 (inactive) | -2.5e-05 (inactive) | 0.0059 (inactive) | inactive | 7.79% (inactive)
7 | COC(=O)C(NC(=O)c1ccccc1)(Nc1nc(C)cs1)C(F)(F)F (stereo not drawn) | 687 | -8.5% (inactive) | -24.1% (inactive) | 152% | -0.446 | -1.08 | 0.594 | 10.9% (inactive) | -0.481 (inactive) | -3.9e-05 (inactive) | 0.00439 (inactive) | inactive | 11.6% (inactive)
8 | O=C(Cc1ccc(Cl)cc1)Nc1cccc(-c2nnc(-c3ccco3)o2)c1 | 695 | -4% (inactive) | 32.2% (inactive) | 162% | 0.714 | 1.13 | -0.033 | 7.21% (inactive) | -0.476 (inactive) | -7.5e-05 (inactive) | 0.006 (inactive) | inactive | 5.58% (inactive)
9 | CC1(C)Cc2ccccc2-c2c1c(=O)n(-c1ccccc1)c1nnnn21 | 624 | 8.6% (inactive) | -45% (inactive) | 92.5% | 0.648 | -0.29 | -0.398 | 4.72% (inactive) | -0.51 (inactive) | -1.7e-05 (inactive) | 0.00444 (inactive) | inactive | 13.9% (inactive)
10 | CCCCOc1ccc(C(=O)NCC(=O)NCC(=O)OCC)cc1 | 357 | -8.2% (inactive) | -101% (inactive) | 108% | -0.206 | 0.434 | -0.573 | -6.59% (inactive) | -0.49 (inactive) | 4.9e-06 (inactive) | 0.00496 (inactive) | inactive | -13.2% (inactive)
11 | O=C(NCCN1CCOCC1)c1ccc(=O)oc1 | 515 | -7.5% (inactive) | 70.5% (active) | 102% | 0.12 | 1.12 | 0.0878 | 4.37% (inactive) | -0.481 (inactive) | -8.3e-05 (inactive) | 0.0085 (inactive) | inactive | -15.9% (inactive)
12 | CSc1cc(C)nc(N(C)C(C)=O)n1 | 672 | -1.4% (inactive) | -9.4% (inactive) | 145% | -2.7 | 1.16 | 0.496 | 5.35% (inactive) | -0.421 (inactive) | -5.5e-05 (inactive) | 0.00511 (inactive) | inactive | -6.47% (inactive)
13 | c1ccc(-n2ncc3c(NCC4CCCO4)ncnc32)cc1 (stereo not drawn) | 597 | -4% (inactive) | -84.5% (inactive) | 113% | -2.6 | -0.155 | 1.07 | 1.42% (inactive) | -0.389 (inactive) | -9.3e-05 (inactive) | 0.00807 (inactive) | inactive | -15.2% (inactive)
14 | FC(F)(F)c1cccc(N2CCc3cn[nH]c32)c1 | 690 | 2.2% (inactive) | -30.9% (inactive) | 178% | 0.755 | 0.954 | 0.248 | 15.9% (inactive) | -0.48 (inactive) | -6.5e-05 (inactive) | 0.00449 (inactive) | inactive | -4.32% (inactive)
15 | Cc1nc2c(c(N3CCOCC3)n1)OCC(=O)N2 | 562 | -5.6% (inactive) | -63.7% (inactive) | 132% | -1.14 | 0.329 | 1.34 | -4.59% (inactive) | -0.454 (inactive) | -9.1e-05 (inactive) | 0.00529 (inactive) | inactive | 31.8% (inactive)
16 | CCCCC(CCC(=O)Nc1ccc(C(=O)OC)cc1)C(=O)O (stereo not drawn) | 405 | -4.7% (inactive) | -189% (inactive) | 152% | 0.378 | -1.21 | -0.623 | 14% (inactive) | -0.439 (inactive) | -0.000105 (inactive) | 0.00484 (inactive) | inactive | 25.1% (inactive)
17 | C=CCc1cccc(/C=N/n2cnnc2)c1O | 534 | -6.9% (inactive) | -121% (inactive) | 136% | -0.238 | 0.5 | -0.321 | 13.4% (inactive) | -0.446 (inactive) | -0.00012 (inactive) | 0.00478 (inactive) | inactive | -8.96% (inactive)
18 | O=C1c2ccccc2C(=O)N1c1ncccn1 | 500 | -8.5% (inactive) | -89% (inactive) | 138% | -0.519 | -0.638 | 0.031 | 1.42% (inactive) | -0.454 (inactive) | -0.000107 (inactive) | 0.00418 (inactive) | inactive | 3.86% (inactive)
19 | Oc1ccc2ccccc2c1C=NC12CN3CCN(CN(C3)C1)C2 | 349 | -5.7% (inactive) | -45.1% (inactive) | 163% | -0.271 | 0.531 | 0.781 | -2.59% (inactive) | -0.436 (inactive) | -0.000124 (inactive) | 0.00489 (inactive) | inactive | 1.64% (inactive)
20 | CN(C)CCCN(CCCNC(=O)/C=N/O)Cc1ccccc1 | 652 | -10.5% (inactive) | -38% (inactive) | 181% | -1.02 | -0.157 | 0.798 | -2.09% (inactive) | -0.495 (inactive) | -5.8e-05 (inactive) | 0.00839 (inactive) | inactive | 8.7% (inactive)
21 | Cc1ccc(-c2nn(C)c(=O)c3ccccc23)cc1CN1CCOCC1 | 424 | -0.6% (inactive) | -40.3% (inactive) | 145% | 0.246 | 0.445 | -0.955 | 6.04% (inactive) | -0.452 (inactive) | -3.3e-05 (inactive) | 0.00454 (inactive) | inactive | -2.85% (inactive)
